Calls of active or inactive are those of the source.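 The calls were made as follows: active = fitted absorbance curve falls past 35% inhibition at a dose no higher than twice the top tested dose; inconclusive = flat fit at 30 to 70% inhibition, or poor fit; inactive = the rest.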
What was measured:
[1] = pyoverdine output of iron-starved P. aeruginosa PAK, dose response, PAK strain, absorbance 405 nm, dry powder (AID 624107); conditions: P. aeruginosa PAK + EDDHA, pyoverdine absorbance 405 nm, 28 h; at 100 µM (top of the series)
Summary of the method: (§1)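 Material – Pseudomonas aeruginosa PAK wild-type strain, whole bacterial cells · Probe or stimulus – iron chelator EDDHA at 2 µM in the medium · Doses – compound dose series from 100 µM down to 15 nM final · Incubation – 28 h, 30 °C, humidified · Buffer or medium – succinate M9 medium at pH 7.0 with 2 µM EDDHA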

[2] = system: P. aeruginosa PAK + EDDHA, pyoverdine absorbance 405 nm, 28 h; test: as above
Summary of the method: as §1

Row | Compound | activity change, negative = inhibition [1] | AC35 [2]
1 | COCCC(C#N)c1ccc(Cl)cc1 (stereo unspecified) | -7.69% (inactive) | –
2 | CN(C)CCCC(C#N)c1ccc(Cl)cc1 (stereo unspecified) | – | > 100 µM (inactive)
3 | N#CC(c1ccc(C(F)(F)F)c(Cl)n1)c1ccccc1OC(F)(F)F (stereo unspecified) | -22.7% (inactive) | –
4 | CCCCC(c1ccc(Cl)cc1)c1nn[nH]n1 (stereo unspecified) | -16.3% (inactive) | –
5 | N#CC(c1cccc(C(F)(F)F)n1)c1ccc(Cl)cc1F (stereo unspecified) | – | 5.42 µM
6 | N#CC(c1ccc(Cl)cc1)c1ncccc1Cl (stereo unspecified) | – | 22 µM
7 | N#CC(c1ccc(F)cc1)c1cccc(Cl)n1 (stereo unspecified) | -39.4% (inactive) | –
8 | COCCOCCC(C#N)c1ccc(Cl)cc1 (stereo unspecified) | 6.79% (inactive) | –
9 | N#CC(c1ccc(F)cc1)c1cccc(C(F)(F)F)n1 (stereo unspecified) | – | 9.8 µM
10 | N#CC(c1ccc(Cl)cc1)c1cccc(C(F)(F)F)n1 (stereo unspecified) | – | 3.67 µM
11 | COCCNC(C#N)c1ccc(Cl)cc1 (stereo unspecified) | -17.9% (inactive) | –
12 | CCCCC(C#N)c1ccccn1 (stereo unspecified) | 3.52% (inactive) | –
13 | Clc1ccc(C(c2cccc(Cl)n2)c2nn[nH]n2)cc1 (stereo unspecified) | 14.5% (inactive) | –
14 | N#CC(c1ccc(Cl)cc1)c1cccc(Cl)n1 (stereo unspecified) | – | 11.8 µM
15 | CCCCC(C#N)c1ccc(Cl)cc1 (stereo unspecified) | -14% (inactive) | –
16 | N#CC(c1cccc(Cl)n1)c1ccc(Cl)cc1F (stereo unspecified) | – | 5.28 µM
